Test results published in ChEMBL document CHEMBL1125266, “Tyrphostins. 2. Heterocyclic and alpha-substituted benzylidenemalononitrile tyrphostins as potent inhibitors of EGF receptor and ErbB2/neu tyrosine kinases” (J Med Chem, 1991).

What was measured:
[1] = target: T1, Epidermal growth factor receptor (Homo sapiens, UniProt P00533); assay: Inhibition of polyGAT phosphorylation
[2] = target: Receptor tyrosine-protein kinase erbB-2 (Homo sapiens, UniProt P04626); assay: In vitro inhibition of ERBB2 receptor kinase autophosphorylation.
[3] = target: T1, Epidermal growth factor receptor; assay: In vitro inhibition of HER1 autophosphorylation.
NIH3T3 [4] = assay: (§1) Inhibition of HER14 serum dependent cell proliferation without EGF; format: functional, Mus musculus
Procedure, shortened: (§2)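 Serum-starved HER14 cells (NIH3T3 stably overexpressing EGF receptor) were given inhibitor at least 6-8 h before serum stimulation, with no EGF added. Inhibitor-containing medium was replaced every 24 h. Three parallel wells were used per concentration, and the IC50 for inhibition of serum-supported growth was determined.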

NIH3T3 [5] = assay: as §1; conditions: Mus musculus
NIH3T3 [6] = assay: Inhibition of HER14 (human EGFR overexpressing NIH3T3) cell growth in the absence of EGF.; format: functional, Mus musculus; procedure, shortened: as §2
[7] = target: T1, Epidermal growth factor receptor; assay: Inhibition of epidermal growth factor receptor autophosphorylation
NIH3T3 [8] = assay: as §1; format: functional, cell-based; conditions: Mus musculus; procedure, shortened: as §2

Receptor tyrosine-protein kinase erbB-2, sequence (P04626 whole entry): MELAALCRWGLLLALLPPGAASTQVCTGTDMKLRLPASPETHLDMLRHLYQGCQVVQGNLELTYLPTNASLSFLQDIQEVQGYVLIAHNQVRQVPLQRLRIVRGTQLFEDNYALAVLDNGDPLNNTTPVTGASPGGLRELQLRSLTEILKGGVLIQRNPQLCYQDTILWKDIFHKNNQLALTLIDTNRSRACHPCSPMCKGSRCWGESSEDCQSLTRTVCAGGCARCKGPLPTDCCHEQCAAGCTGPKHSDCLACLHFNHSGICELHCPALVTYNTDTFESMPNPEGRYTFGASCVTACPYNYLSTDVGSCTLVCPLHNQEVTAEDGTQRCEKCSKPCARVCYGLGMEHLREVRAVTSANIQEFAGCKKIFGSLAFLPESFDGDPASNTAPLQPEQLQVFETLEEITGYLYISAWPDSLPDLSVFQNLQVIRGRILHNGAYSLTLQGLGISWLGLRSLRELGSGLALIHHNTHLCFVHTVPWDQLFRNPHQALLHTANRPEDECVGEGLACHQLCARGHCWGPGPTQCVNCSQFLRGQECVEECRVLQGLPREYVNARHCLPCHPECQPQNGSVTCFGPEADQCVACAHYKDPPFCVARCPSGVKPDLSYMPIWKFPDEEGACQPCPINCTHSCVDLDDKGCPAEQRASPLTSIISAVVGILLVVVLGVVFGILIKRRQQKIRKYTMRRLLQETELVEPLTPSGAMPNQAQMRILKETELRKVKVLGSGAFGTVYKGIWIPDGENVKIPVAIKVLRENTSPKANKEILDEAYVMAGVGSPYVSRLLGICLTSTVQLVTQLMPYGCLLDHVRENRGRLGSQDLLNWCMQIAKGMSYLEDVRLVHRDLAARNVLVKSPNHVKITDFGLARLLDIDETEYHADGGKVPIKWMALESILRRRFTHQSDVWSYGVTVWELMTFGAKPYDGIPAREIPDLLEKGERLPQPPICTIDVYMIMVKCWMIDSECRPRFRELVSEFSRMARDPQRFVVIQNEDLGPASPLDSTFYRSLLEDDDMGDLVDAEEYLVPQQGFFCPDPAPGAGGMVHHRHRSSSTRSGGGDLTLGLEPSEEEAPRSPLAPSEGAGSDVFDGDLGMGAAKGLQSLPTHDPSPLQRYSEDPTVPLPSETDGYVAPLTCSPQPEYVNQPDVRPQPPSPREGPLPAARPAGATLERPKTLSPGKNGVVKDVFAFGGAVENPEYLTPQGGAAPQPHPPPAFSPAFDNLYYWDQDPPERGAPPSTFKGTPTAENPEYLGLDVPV
T1 sequence (P00533 whole entry): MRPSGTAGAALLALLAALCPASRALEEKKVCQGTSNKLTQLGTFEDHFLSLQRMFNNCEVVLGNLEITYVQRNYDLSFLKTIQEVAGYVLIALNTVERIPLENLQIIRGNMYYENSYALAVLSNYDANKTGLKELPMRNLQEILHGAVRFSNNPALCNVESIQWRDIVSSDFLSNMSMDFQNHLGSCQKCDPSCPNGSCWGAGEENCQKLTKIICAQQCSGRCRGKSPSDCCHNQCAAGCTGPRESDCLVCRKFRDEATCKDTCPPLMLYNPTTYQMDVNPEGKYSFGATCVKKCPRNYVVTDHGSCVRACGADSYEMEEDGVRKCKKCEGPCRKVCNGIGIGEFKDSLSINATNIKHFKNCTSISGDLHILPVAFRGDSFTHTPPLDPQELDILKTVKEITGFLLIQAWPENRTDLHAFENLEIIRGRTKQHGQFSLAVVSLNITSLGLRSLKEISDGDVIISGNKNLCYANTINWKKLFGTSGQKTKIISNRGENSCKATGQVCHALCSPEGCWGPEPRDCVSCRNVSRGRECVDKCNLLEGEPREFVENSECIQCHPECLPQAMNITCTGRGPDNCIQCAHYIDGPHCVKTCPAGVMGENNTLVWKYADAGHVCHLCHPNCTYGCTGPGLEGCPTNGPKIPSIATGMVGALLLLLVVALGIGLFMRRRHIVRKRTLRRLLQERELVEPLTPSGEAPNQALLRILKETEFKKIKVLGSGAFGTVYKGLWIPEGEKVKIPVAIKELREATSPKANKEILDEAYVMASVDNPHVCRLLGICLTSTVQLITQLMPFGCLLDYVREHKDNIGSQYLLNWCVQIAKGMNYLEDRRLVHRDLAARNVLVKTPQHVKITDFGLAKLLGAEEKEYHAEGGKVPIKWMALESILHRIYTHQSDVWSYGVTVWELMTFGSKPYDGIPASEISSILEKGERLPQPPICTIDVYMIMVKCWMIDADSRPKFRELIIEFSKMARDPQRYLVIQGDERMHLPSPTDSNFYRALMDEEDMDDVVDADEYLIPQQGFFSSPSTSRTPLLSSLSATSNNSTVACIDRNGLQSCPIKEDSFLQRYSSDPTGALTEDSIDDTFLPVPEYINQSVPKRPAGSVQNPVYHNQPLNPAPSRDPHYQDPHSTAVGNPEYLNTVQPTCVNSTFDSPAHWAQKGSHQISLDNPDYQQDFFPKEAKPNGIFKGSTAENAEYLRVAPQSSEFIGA

Compound	IC50 [1] [µM]	IC50 [2] [µM]	IC50 [3] [µM]	further results
N#CC(C#N)=C1C(=O)Nc2ccc([N+](=O)[O-])cc21	40			
N#C/C(=C\c1ccc(O)c(O)c1)C(=O)N1CCCCC1	> 1000			
N#C/C(=C\c1ccc(O)c(O)c1)C(=O)N1CCN(c2ccccc2)CC1	4.3	49	55	
N#CC(C#N)=Cc1ccc2c(c1)CCN2Cc1ccccc1	> 2500			
N#CC(C#N)=C1CCCc2c(O)cccc21	1200			
N#CC(C#N)=C1CCc2cc(O)c(O)cc21	0.5			Inhibition (NIH3T3 [4]): >150%
N#C/C(=C\c1ccc(O)c(O)c1)C(=O)NCCc1ccccc1	0.93	23	< 0.625	
N#CC(C#N)=Cc1ccc2[nH]ccc2c1				IC50 (NIH3T3 [5]): 12 µM
C[S+]([O-])c1ccc(C=C(C#N)C#N)cc1 (centres undefined)	1800			
N#C/C(=C\c1ccc(O)c(O)c1)C(N)=O		6.4	4.5	IC50 (NIH3T3 [6]): 60 µM
N#CC(C#N)=Cc1ccco1	> 1250			
N#C/C(=C\c1ccc(O)c(O)c1)C(=O)NC1CCCCC1	1.6	17	5.9	IC50 (NIH3T3 [6]): 50 µM
N#C/C(=C\c1ccc(O)c(O)c1)C(=O)NCCCCc1ccccc1	1.1	> 500	5	IC50 (NIH3T3 [6]): 10 µM
N#C/C(=C\c1ccc(O)c(O)c1)C(=O)NCCCc1ccccc1	0.7	35	0.7	IC50 (NIH3T3 [6]): 25 µM
Cc1ccc(C(=O)/C(C#N)=C/c2ccc(O)c(O)c2)cc1	0.88	10	15	IC50 (NIH3T3 [6]): 100 µM
N#C/C(=C\c1ccc(O)c(O)c1)C(=O)c1ccc(F)cc1	0.56	13.6		IC50 (NIH3T3 [4]): 80 µM; IC50 [7]: 5.1 µM
Cc1cccc(C)c1NC(=O)/C(C#N)=C/c1ccc(O)c(O)c1	5.1	34	10.3	IC50 (NIH3T3 [6]): > 20 µM
N#CC(C#N)=C1C(=O)Nc2ccc(O)cc21	12.5			
Cc1cc(C)c(C(=O)/C(C#N)=C/c2ccc(O)c(O)c2)c(C)c1	10.7	50	24	
N#C/C(=C\c1ccc(O)c(O)c1)C(=O)c1cccs1	3.1	35	31	
N#C/C(=C\c1ccc(O)c(O)c1)C(=O)c1ccccc1	1.3	18	14	IC50 (NIH3T3 [6]): 120 µM
CN1C(=O)C(=C(C#N)C#N)c2cc(O)ccc21	26			

Compound	IC50 [1] [µM]	IC50 [2] [µM]	IC50 [3] [µM]	further results
N#C/C(=C\c1ccc(O)c(O)c1)C(=O)Nc1ccccc1Cl	1.1	57	2.1	IC50 (NIH3T3 [6]): 12 µM
N#CC(C#N)=Cc1cccnc1	225			
CCOC(=O)C(Cc1ccccc1)NC(=O)/C(C#N)=C/c1ccc(O)c(O)c1 (centres undefined)	1.53	> 333	49	
N#C/C(=C\c1ccc(O)c(O)c1)C(=O)c1ccc(O)c(O)c1	0.37	18	5	IC50 (NIH3T3 [4]): > 50 µM
COc1ccc(CCNC(=O)/C(C#N)=C/c2ccc(O)c(O)c2)cc1OC	1.7			
N#C/C(=C\c1ccc(O)c(O)c1)C(=O)N1CCc2ccccc21	2.1	4.9	12	IC50 (NIH3T3 [6]): 100 µM
N#C/C(=C\c1ccc(O)c(O)c1)C(=O)NCc1ccccc1		13.5		IC50 (NIH3T3 [6]): 25 µM
N#CC(C#N)=Cc1ccc(S(=O)(=O)O)o1	> 250			
N#C/C(=C\c1ccc(O)c(O)c1)C(=O)Nc1ccccc1		42		IC50 (NIH3T3 [6]): > 50 µM
N#C/C(=C\c1ccc(O)c(O)c1)C(=O)c1ccc([N+](=O)[O-])cc1	2.3	3	11	IC50 (NIH3T3 [6]): <<20 uM
COc1cc2c(cc1O)NC(=O)C2=C(C#N)C#N	60			
COc1ccc(C=C(C#N)C#N)cc1F	800			
COc1ccc(NC(=O)/C(C#N)=C/c2ccc(O)c(O)c2)c(OC)c1		> 166		
N#CC(C#N)=C1CCc2c1ccc(O)c2O	7			
N#CC(C#N)=C1C(=O)Nc2cc(O)c(O)cc21	2.5			
CSc1ccc(C=C(C#N)C#N)cc1	> 625			
CC(=O)Nc1ccc(C=C(C#N)C#N)cc1	> 325			
N#CC(C#N)=Cc1ccc(C#N)cc1	1400			
N#C/C(=C\c1ccc(O)c(O)c1)C(=O)c1ccccc1Cl	1.54	12	6.6	
N#CC(C#N)=C(N)/C(C#N)=C/c1ccc2[nH]ccc2c1	820			IC50 (NIH3T3 [4]): >>100 uM; IC50 (NIH3T3 [8]): 7 µM
CC(NC(=O)/C(C#N)=C/c1ccc(O)c(O)c1)c1ccccc1 (stereo in doubt; 44)	0.4	37	2.5	IC50 (NIH3T3 [6]): 10 µM
CC(NC(=O)/C(C#N)=C/c1ccc(O)c(O)c1)c1ccccc1 (stereo in doubt; 50)	0.86			
